# Experimental data collected from several papers.
# Compare with care: the assays were run in different laboratories.
# Target: Serine/threonine-protein kinase MARK1 (MARK1, Homo sapiens, UniProt Q9P0L2)
Compound,test,setting,quantity,result
CO[C@@H]1[C@H](N(C)C(=O)c2ccccc2)C[C@H]2O[C@]1(C)n1c3ccccc3c3c4c(c5c6ccccc6n2c5c31)C(=O)NC4,"enzyme activity, inhibitor",1 µM,inhibition,96%
CCCCC(=O)Nc1ccc(-c2ccc3ncn(CCC)c(=O)c3c2)cn1,"binding, competition with immobilised ligand",0.5 µM,remaining binding,81%
C[C@H]1CC[C@H](n2c3cnccc3c3cnc(Nc4ccc5c(n4)CCN(C(=O)CO)C5)nc32)CC1,cell-free assay,1 µM,remaining signal,66%
COc1ccc2oc(-c3ccc4nc(N)oc4c3)c/c(=N\c3ccccc3NC(=O)CCN)c2c1,binding,1 µM,remaining binding,103%
C1=C/COCc2cc(ccc2OCCN2CCCC2)Nc2nccc(n2)-c2cccc(c2)COC/1,binding,0.1 µM,remaining binding,100%
CC#CC(=O)N1CCC[C@H]1c1nc(-c2ccc(C(=O)Nc3ccccn3)cc2)c2c(N)nccn12,"enzyme activity, inhibitor",1 µM,inhibition,10%
C#Cc1cc(-c2cc(Nc3nc(N[C@@H](C)c4ccc(F)cn4)ncc3Cl)n[nH]2)ccc1C=O,"enzyme activity, inhibitor",0.2 µM,inhibition,8.26%
Cc1ccc(NC(=O)c2ccnc(C(F)(F)F)c2)cc1-c1cc(OCCO)nc(N2CCOCC2)c1,binding,1 µM,remaining binding,100%
